# Assay results: ChEMBL document CHEMBL1131504, “(Z)- and (E)-2-((hydroxymethyl)cyclopropylidene)methyladenine and -guanine. New nucleoside analogues with a broad-spectrum antiviral activity” (J Med Chem, 1998)
# System: CEM-SS
# Test: Cytotoxicity on CEM-SS cells
# Type: functional, cell-based
# Settings: Homo sapiens
# Outline: (§1)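 Visual cytotoxicity: microscopic inspection of stationary uninfected CEM or CEM-SS cells from suspension cultures.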
row,SMILES,IC50
1,Nc1nc(O)c2ncn(/C=C3/CC3CO)c2n1 (stereo not given) [SYNGUANOL],> 100 µM
2,Nc1nc(Cl)c2ncn(/C=C3\CC3CO)c2n1 (stereo not given),> 100 µM

# System: CCRF-CEM
# Test: Inhibitory concentration against mitochondrial DNA synthesis CEM cells
# Type: functional, cell-based
# Settings: Homo sapiens
# Outline: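 CEM cells (2 × 10^5/mL) in RPMI 1640 + 10% dialyzed FBS with compound, re-split with fresh drug on days 4 and 6. On day 8, 1 × 10^5 cells lysed with RNase A and proteinase K, slot-blotted, probed with a mitochondrial DNA-specific probe.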
row,SMILES,IC50
1,Nc1ccn([C@H]2CC[C@@H](CO)O2)c(=O)n1 [ZALCITABINE],0.07 µM
2,Nc1nc(O)c2ncn(/C=C3/CC3CO)c2n1 (stereo not given) [SYNGUANOL],> 100 µM

# System: CCRF-CEM
# Test: Cytotoxicity on CEM cells
# Type: functional, cell-based
# Settings: Homo sapiens
# Outline: as §1
row,SMILES,IC50
1,Nc1ccn([C@H]2CC[C@@H](CO)O2)c(=O)n1 [ZALCITABINE],10 µM

# System: CCRF-CEM
# Test: Cytotoxicity was measured on CEM cells infected with Herpes Simplex virus […]
# Type: functional, cell-based
# Settings: Homo sapiens
row,SMILES,IC50
1,Nc1nc(O)c2ncn(/C=C3/CC3CO)c2n1 (stereo not given) [SYNGUANOL],> 100 µM
2,Nc1nc(Cl)c2ncn(/C=C3\CC3CO)c2n1 (stereo not given),60 µM

# System: Daudi
# Test: Cytotoxicity on Daudi cells at time of […] in cells not effected by the virus.
# Type: functional, cell-based
# Settings: Homo sapiens
row,SMILES,IC50
1,Nc1nc(O)c2ncn(/C=C3/CC3CO)c2n1 (stereo not given) [SYNGUANOL],> 214 µM
2,Nc1nc(Cl)c2ncn(/C=C3\CC3CO)c2n1 (stereo not given),> 199 µM

# System: Daudi
# Test: Inhibitory concentration against epstein-barr virus (EBV) infected daudi cells was determined
# Type: functional, cell-based
# Settings: Homo sapiens
# Outline: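 Daudi cells infected with P3HR-1 EBV at 0.1–0.2 moi for 45 min at 37 °C, washed, then incubated 48 h with serially diluted drug in RPMI-1640. Acetone-fixed cells stained with anti-VCA monoclonal antibody and FITC anti-mouse IgG, Evans Blue counterstain; 500 cells counted, VCA-positive fraction used for IC50.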
row,SMILES,IC50
1,Nc1nc(O)c2ncn(/C=C3/CC3CO)c2n1 (stereo not given) [SYNGUANOL],5.6 µM
2,Nc1nc(Cl)c2ncn(/C=C3\CC3CO)c2n1 (stereo not given),143 µM

# System: Human alphaherpesvirus 1
# Test: Inhibitory concentration against herpes simplex virus type 1 (HSV-1) was determined by enzyme-linked immunosorbent assay (ELISA)
# Type: functional, organism-based
# Settings: not given
row,SMILES,IC50
1,Nc1nc(O)c2ncn(/C=C3/CC3CO)c2n1 (stereo not given) [SYNGUANOL],100 µM
2,Nc1nc(Cl)c2ncn(/C=C3\CC3CO)c2n1 (stereo not given),> 100 µM

# System: not listed separately
# Test: Cytotoxicity on H-1 cells at time of HCMV plaque enumeration in cells not effected by the virus.
# Type: functional, cell-based
# Settings: Homo sapiens
row,SMILES,IC50
1,Nc1nc(O)c2ncn(/C=C3/CC3CO)c2n1 (stereo not given) [SYNGUANOL],> 50 µM
2,Nc1nc(Cl)c2ncn(/C=C3\CC3CO)c2n1 (stereo not given),< 50 µM

# System: HFF
# Test: Cytotoxicity on stationary HFF cells at time of HCMV plaque enumeration in cells not effected by the virus.
# Type: functional, cell-based
# Settings: Homo sapiens
# Outline: (§2)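 Visual cytotoxicity scored microscopically on stationary HFF or MEF cells not affected by virus, at the time of HCMV or MCMV plaque enumeration.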
row,SMILES,IC50
1,Nc1nc(O)c2ncn(/C=C3/CC3CO)c2n1 (stereo not given) [SYNGUANOL],> 100 µM

# System: HFF
# Test: IC50 value was evaluated by measuring the %inhibition of Human Herpes Virus 6(HHV-6) infected […] cells using ELISA assay
# Type: functional, cell-based
# Settings: not given
row,SMILES,IC50
1,Nc1nc(O)c2ncn(/C=C3/CC3CO)c2n1 (stereo not given) [SYNGUANOL],42.5 µM

# System: HFF
# Test: IC50 value was evaluated by measuring the %inhibition of Varicella Zoster virus(VZV) infected HFF cells using plaque reduction assay.
# Type: functional, cell-based
# Settings: Homo sapiens
# Outline: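 HFF cells plated 2 days earlier and infected with VZV (20–30 plaques/well) for 1 h. Six 1:5 drug dilutions in MEM + 2% FBS, no antibody overlay, duplicate wells; extra medium on day 5, 10 days total at 37 °C. Neutral red stain, plaques counted; IC50 from regression.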
row,SMILES,IC50
1,Nc1nc(O)c2ncn(/C=C3/CC3CO)c2n1 (stereo not given) [SYNGUANOL],61.3 µM

# System: HFF
# Test: Inhibitory concentration against herpes simplex virus type 1 (HSV-1) infected HFF cells was determined by cytopathic effect inhibition assay
# Type: functional, cell-based
# Settings: Homo sapiens
# Outline: (§3)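 HFF cells (low passage) seeded 24 h before in MEM + 10% FBS; drug in MEM + 2% FBS, serial 1:5 dilutions in triplicate, 1 h pre-incubation, then HSV-1 or HSV-2 at 1000 pfu/well. Incubated 3 days at 37 °C, crystal violet/ethanol/formaldehyde stain, absorbance at 630 nm; IC50 by linear regression of % inhibition vs log concentration.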
row,SMILES,IC50
1,Nc1nc(O)c2ncn(/C=C3/CC3CO)c2n1 (stereo not given) [SYNGUANOL],61.7 µM
2,Nc1nc(Cl)c2ncn(/C=C3\CC3CO)c2n1 (stereo not given),> 79.5 µM

# System: HFF
# Test: Inhibitory concentration against human cytomegalovirus replication in HFF cells was determined by cytopathic effect inhibition assay
# Type: functional, cell-based
# Settings: not given
# Outline: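 HFF cells seeded 24 h before; serial 1:5 drug dilutions in MEM + 2% FBS in triplicate, 1 h, then 2500 pfu/well CMV. Incubated 14 days at 37 °C with 50 μL MEM added on day 7; crystal violet stain, read at 630 nm. IC50 from regression.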
row,SMILES,IC50
1,Nc1nc2c(ncn2COC(CO)CO)c(=O)[nH]1 [GANCICLOVIR],2.6 µM
2,Nc1nc(O)c2ncn(/C=C3/CC3CO)c2n1 (stereo not given) [SYNGUANOL],0.04 µM
3,Nc1nc(Cl)c2ncn(/C=C3\CC3CO)c2n1 (stereo not given),> 79.5 µM

# System: HFF
# Test: Inhibitory concentration against human cytomegalovirus replication in HFF cells was determined by plaque reduction assay
# Type: functional, cell-based
# Settings: not given
# Outline: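 HFF cells infected with HCMV Towne (~100 pfu/cm2). After adsorption, drug added to duplicate wells at four to eight concentrations; 8–10 days at 37 °C, crystal violet stain, microscopic plaques counted. % plaque reduction vs no-drug control; IC50 by linear regression vs log concentration.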
row,SMILES,IC50
1,Nc1nc2c(ncn2COC(CO)CO)c(=O)[nH]1 [GANCICLOVIR],7.4 µM
2,Nc1nc(O)c2ncn(/C=C3/CC3CO)c2n1 (stereo not given) [SYNGUANOL],2.1 µM
3,Nc1nc(Cl)c2ncn(/C=C3\CC3CO)c2n1 (stereo not given),> 100 µM

# System: HFF
# Test: Inhibitory concentration against human cytomegalovirus replication in HFF cells was determined by yield reduction assay
# Type: functional
# Settings: not given
# Outline: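 HFF cells (12 500/well) infected with HCMV at moi 0.5–1 and exposed to compound in duplicate at 100 to 0.14 μM for 4 days at 37 °C. After freeze–thaw, supernatants serially diluted onto fresh HFF monolayers and plaques titered; IC90 reported.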
row,SMILES,IC90
1,Nc1nc2c(ncn2COC(CO)CO)c(=O)[nH]1 [GANCICLOVIR],1.6 µM
2,Nc1nc(O)c2ncn(/C=C3/CC3CO)c2n1 (stereo not given) [SYNGUANOL],1.8 µM
3,Nc1nc(Cl)c2ncn(/C=C3\CC3CO)c2n1 (stereo not given),11 µM

# System: HFF
# Test: Compound was tested against HFF cells infected with herpes simplex virus type 2 (HSV-2) by cytopathic effect inhibition assay
# Type: functional, cell-based
# Settings: Homo sapiens
# Outline: as §3
row,SMILES,IC50
1,Nc1nc(O)c2ncn(/C=C3/CC3CO)c2n1 (stereo not given) [SYNGUANOL],> 413 µM
2,Nc1nc(Cl)c2ncn(/C=C3\CC3CO)c2n1 (stereo not given),> 79.5 µM

# System: HepG2
# Test: Inhibitory concentration against hepatitis B virus infected 2.2.15 cells
# Type: functional, cell-based
# Settings: Homo sapiens
# Outline: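 HBV-producing 2.2.15 cells in MEM + 10% FBS; compounds added on days 6 and 9, 6 days of exposure. Virions in the medium precipitated with PEG/NaCl, DNA extracted, run on 0.8% agarose, Southern blotted with 32P HBV probe, quantified by densitometry.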
row,SMILES,IC50
1,Nc1ccn([C@H]2CC[C@@H](CO)O2)c(=O)n1 [ZALCITABINE],1.4 µM
2,Nc1nc(O)c2ncn(/C=C3/CC3CO)c2n1 (stereo not given) [SYNGUANOL],10 µM
3,Nc1nc(Cl)c2ncn(/C=C3\CC3CO)c2n1 (stereo not given),> 10 µM

# System: KB
# Test: Cytotoxicity was evaluated by measuring the inhibition of KB cell growth.
# Type: functional, cell-based
# Settings: Homo sapiens
# Outline: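 KB cells at 3000–5000/well, overnight at 37 °C, compound added in triplicate at eight concentrations. Growth over 48 h (two population doublings), then ethanol fixation, 0.1% crystal violet stain, eluted dye read at 570 nm; quadruplicate assays. IC50 by linear regression of % inhibition vs log concentration.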
row,SMILES,IC50
1,Nc1nc(O)c2ncn(/C=C3/CC3CO)c2n1 (stereo not given) [SYNGUANOL],> 100 µM
2,Nc1nc(Cl)c2ncn(/C=C3\CC3CO)c2n1 (stereo not given),> 100 µM

# System: MEF
# Test: Inhibitory concentration against murine cytomegalovirus replication in MEF cells was determined by plaque reduction assay
# Type: functional, cell-based
# Settings: Mus musculus
# Outline: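 MEF cells plated 2 days earlier and infected with MCMV (20–30 plaques/well) for 1 h. Six 1:5 drug dilutions in MEM + 2% FBS, duplicate wells, 7 days at 37 °C, 1.5% neutral red stain, plaques counted; IC50 by linear regression vs log concentration.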
row,SMILES,IC50
1,Nc1nc2c(ncn2COC(CO)CO)c(=O)[nH]1 [GANCICLOVIR],3.4 µM
2,Nc1nc(O)c2ncn(/C=C3/CC3CO)c2n1 (stereo not given) [SYNGUANOL],0.3 µM

# System: Vero
# Test: Compound was tested against vero cells infected with herpes simplex virus type 2 (HSV-2)
# Type: functional, cell-based
# Settings: Chlorocebus sabaeus
# Outline: (§4)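 Confluent Vero monolayers (RPMI + 5% FBS + 0.1% methylcellulose) infected 1 h with HSV-1 KOS or HSV-2 333 at 20 or 100 pfu/well. Drug overlay in RPMI + 2% dialyzed FBS + 0.1% methylcellulose, 48–72 h at 37 °C, 5% CO2. Crystal violet stain, plaques counted; IC50 by linear regression of % inhibition vs log concentration.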
row,SMILES,IC50
1,Nc1nc(O)c2ncn(/C=C3/CC3CO)c2n1 (stereo not given) [SYNGUANOL],> 100 µM
2,Nc1nc(Cl)c2ncn(/C=C3\CC3CO)c2n1 (stereo not given),> 100 µM

# System: Vero
# Test: Inhibitory concentration against herpes simplex virus type 1 (HSV-1) infected vero cells was determined
# Type: functional, cell-based
# Settings: Chlorocebus sabaeus
# Outline: as §4
row,SMILES,IC50
1,Nc1nc(O)c2ncn(/C=C3/CC3CO)c2n1 (stereo not given) [SYNGUANOL],85 µM
2,Nc1nc(Cl)c2ncn(/C=C3\CC3CO)c2n1 (stereo not given),95 µM

# System: not listed separately
# Test: Inhibitory concentration against epstein-barr virus (EBV) infected H-1 cells was determined
# Type: functional, cell-based
# Settings: Homo sapiens
# Outline: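 H-1 cells (high-yield EBV producer from P3HR-1) kept in log growth, seeded at 2 × 10^5/well with drug in RPMI 1640 + 10% dialyzed FBS for 5 days at 37 °C. Lysates treated with RNase A and proteinase K, slot-blotted, probed with 32P EBV EcoRI C fragment; normalized to Alu DNA vs untreated cells by densitometry.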
row,SMILES,IC50
1,Nc1nc(O)c2ncn(/C=C3/CC3CO)c2n1 (stereo not given) [SYNGUANOL],0.3 µM
2,Nc1nc(Cl)c2ncn(/C=C3\CC3CO)c2n1 (stereo not given),> 10 µM

# System: MEF
# Test: Cytotoxicity on stationary MEF cells at time of MCMV plaque enumeration in cells not effected by the virus.
# Type: functional, cell-based
# Settings: Mus musculus
# Outline: as §2
row,SMILES,IC50
1,Nc1nc(O)c2ncn(/C=C3/CC3CO)c2n1 (stereo not given) [SYNGUANOL],> 429 µM
